Measurements published in ChEMBL document CHEMBL3526004, “Interaction of silymarin flavonolignans with organic anion-transporting polypeptides” (Drug Metab Dispos, 2013).
pIC50: −log10 of the molar value.

Columns and labels:
[1] = target: T1, Solute carrier organic anion transporter family member 2B1 (Homo sapiens, UniProt O94956); assay: Inhibition of OATP2B1 (unknown origin) expressed in MDCK2 cells assessed as reduction of [3H]estrone-3-sulfate uptake at 10 uM after 3 mins by beta-counting; type: ADME, cell-based; details: mdck-ii, 0.05 h
T1 sequence (O94956 whole entry): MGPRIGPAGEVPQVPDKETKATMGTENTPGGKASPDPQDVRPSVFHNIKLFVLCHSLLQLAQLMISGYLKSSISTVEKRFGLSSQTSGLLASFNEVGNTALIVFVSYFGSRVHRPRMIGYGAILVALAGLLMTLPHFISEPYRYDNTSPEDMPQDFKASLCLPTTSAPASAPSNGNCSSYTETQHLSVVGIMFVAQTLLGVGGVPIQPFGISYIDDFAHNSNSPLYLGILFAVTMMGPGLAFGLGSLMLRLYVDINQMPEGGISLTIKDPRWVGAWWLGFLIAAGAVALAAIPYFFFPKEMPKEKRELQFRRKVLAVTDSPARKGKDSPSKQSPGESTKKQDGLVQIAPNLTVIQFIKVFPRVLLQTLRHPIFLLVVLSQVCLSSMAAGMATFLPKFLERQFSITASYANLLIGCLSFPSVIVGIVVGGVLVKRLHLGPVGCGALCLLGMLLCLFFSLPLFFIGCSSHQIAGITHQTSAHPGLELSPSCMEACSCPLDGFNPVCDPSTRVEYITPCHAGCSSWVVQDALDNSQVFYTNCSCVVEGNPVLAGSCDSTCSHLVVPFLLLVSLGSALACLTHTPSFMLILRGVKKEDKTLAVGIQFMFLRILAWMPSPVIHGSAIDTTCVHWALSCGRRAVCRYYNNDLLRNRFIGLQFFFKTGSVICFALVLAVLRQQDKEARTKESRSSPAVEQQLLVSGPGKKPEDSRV
Outline: (§1)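 Confluent cells were washed in PBS, then given 1 µM [3H]-E2 17G (OATP1B1, OATP1B3 HEK293) or 1 µM [3H]-E1S (OATP2B1 MDCKII) with 10 µM compound in HBSS pH 7.4 for 3 min at 37°C. Uptake into mock or parental cells was subtracted after protein normalization. Results are % vehicle, mean ± SD of at least three experiments in triplicate.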

[2] = target: T2, Solute carrier organic anion transporter family member 1B1 (Homo sapiens, UniProt Q9Y6L6); assay: Inhibition of OATP1B1 (unknown origin) expressed in HEK293 cells assessed as reduction of [3H]estradiol-17beta-glucuronide uptake at 10 uM after 3 mins by beta-counting; type: ADME, cell-based; details: hek293, 0.05 h; outline: as §1
T2 sequence (Q9Y6L6 whole entry): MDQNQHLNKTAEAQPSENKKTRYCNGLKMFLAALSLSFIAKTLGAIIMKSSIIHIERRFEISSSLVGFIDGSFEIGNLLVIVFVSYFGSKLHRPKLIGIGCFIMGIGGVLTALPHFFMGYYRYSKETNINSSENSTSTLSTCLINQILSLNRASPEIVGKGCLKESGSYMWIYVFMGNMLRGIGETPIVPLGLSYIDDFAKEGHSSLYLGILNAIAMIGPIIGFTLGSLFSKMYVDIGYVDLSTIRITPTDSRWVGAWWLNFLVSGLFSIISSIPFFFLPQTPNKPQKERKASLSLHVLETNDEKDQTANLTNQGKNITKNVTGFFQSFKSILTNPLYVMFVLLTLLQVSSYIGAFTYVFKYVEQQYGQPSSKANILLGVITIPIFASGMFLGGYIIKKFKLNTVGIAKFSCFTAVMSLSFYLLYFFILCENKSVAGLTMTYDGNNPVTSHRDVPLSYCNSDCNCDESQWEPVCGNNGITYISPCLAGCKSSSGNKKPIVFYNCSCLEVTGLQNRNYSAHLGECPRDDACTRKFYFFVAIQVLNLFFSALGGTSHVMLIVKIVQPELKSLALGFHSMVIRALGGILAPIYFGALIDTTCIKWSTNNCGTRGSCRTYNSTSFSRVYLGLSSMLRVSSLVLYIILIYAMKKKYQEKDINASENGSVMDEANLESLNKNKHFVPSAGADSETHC

[3] = target: T3, Solute carrier organic anion transporter family member 1B3 (Homo sapiens, UniProt Q9NPD5); assay: Inhibition of OATP1B3 (unknown origin) expressed in HEK293 cells assessed as reduction of [3H]estradiol-17beta-glucuronide uptake at 10 uM after 3 mins by beta-counting; type: ADME, cell-based; details: hek293, 0.05 h; outline: as §1
T3 sequence (Q9NPD5 whole entry): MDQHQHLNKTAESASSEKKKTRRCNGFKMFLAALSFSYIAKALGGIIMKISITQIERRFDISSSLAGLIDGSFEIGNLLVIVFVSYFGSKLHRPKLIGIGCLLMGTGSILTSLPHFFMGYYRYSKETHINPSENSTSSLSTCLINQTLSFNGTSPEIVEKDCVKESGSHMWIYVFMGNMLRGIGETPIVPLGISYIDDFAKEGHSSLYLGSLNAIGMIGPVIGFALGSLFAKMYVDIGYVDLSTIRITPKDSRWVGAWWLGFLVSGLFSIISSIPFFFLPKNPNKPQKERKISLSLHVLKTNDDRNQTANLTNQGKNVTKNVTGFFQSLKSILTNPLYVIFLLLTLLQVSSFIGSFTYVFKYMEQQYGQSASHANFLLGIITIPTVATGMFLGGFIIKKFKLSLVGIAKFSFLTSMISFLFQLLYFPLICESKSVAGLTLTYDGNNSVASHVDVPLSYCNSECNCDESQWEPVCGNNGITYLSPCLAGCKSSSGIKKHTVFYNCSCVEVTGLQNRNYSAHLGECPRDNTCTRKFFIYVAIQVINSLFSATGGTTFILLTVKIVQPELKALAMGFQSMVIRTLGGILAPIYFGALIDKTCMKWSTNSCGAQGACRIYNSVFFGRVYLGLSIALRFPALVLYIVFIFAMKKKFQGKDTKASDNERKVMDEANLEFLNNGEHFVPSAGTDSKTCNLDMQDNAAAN

[4] = Unbound fraction in human plasma; type: ADME, cell-free
[5] = Cmax in patient with chronic noncirrhotic HCV infection at 700 mg; type: ADME, organism-based; set-up: dose 700 mg; details: human, in vivo
[6] = Cmax in patient with chronic noncirrhotic HCV infection at 140 mg; type: ADME, organism-based; set-up: dose 140 mg; details: human, in vivo
[7] = target: T2, Solute carrier organic anion transporter family member 1B1; assay: Inhibition of OATP1B1 (unknown origin) expressed in HEK293 cells assessed as reduction of [3H]estradiol-17beta-glucuronide uptake after 3 mins by beta-counting in presence of OATP inhibitor BSP; type: ADME, cell-based; details: hek293, 0.05 h
[8] = Ratio of fCmax in portal vein of patient with chronic noncirrhotic HCV infection at 700 mg to IC50 for OATP2B1 (unknown origin) expressed in HEK293 cells; set-up: species or system Homo sapiens
[9] = test system: Plasma; assay: Plasma concentration in patient with chronic noncirrhotic HCV at 420 to 700 mg administered 3 times per day; type: ADME, cell-free; details: human
[10] = fCmax in portal vein of patient with chronic noncirrhotic HCV infection at 140 mg; type: ADME; details: human
[11] = Ratio of fCmax in portal vein of patient with chronic noncirrhotic HCV infection at 700 mg to IC50 for OATP1B1 (unknown origin) expressed in HEK293 cells; set-up: species or system Homo sapiens
[12] = Ratio of fCmax in portal vein of patient with chronic noncirrhotic HCV infection at 140 mg to IC50 for OATP1B1 (unknown origin) expressed in HEK293 cells; set-up: species or system Homo sapiens
[13] = Residual OATP-mediated [3H]estradiol-17beta-glucuronide uptake in sandwich-cultured human hepatocytes at 100 uM after 8 days by beta-counting
[14] = fCmax in portal vein of patient with chronic noncirrhotic HCV infection at 700 mg; type: ADME; details: human
[15] = Ratio of fCmax in portal vein of patient with chronic noncirrhotic HCV infection at 700 mg to IC50 for OATP1B3 (unknown origin) expressed in HEK293 cells; set-up: species or system Homo sapiens
[16] = Ratio of fCmax in portal vein of patient with chronic noncirrhotic HCV infection at 140 mg to IC50 for OATP1B3 (unknown origin) expressed in HEK293 cells; set-up: species or system Homo sapiens
[17] = Inhibition of OATP-mediated [3H]rosuvastatin uptake in sandwich-cultured human hepatocytes at 100 uM after 8 days by beta-counting; type: ADME, cell-based, Hepatocyte
Outline: (§2)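 Hepatocytes were overlaid with Matrigel (0.25 mg/ml) on day 1 and cultured to day 8 in ITS/0.1 µM dexamethasone medium, changed daily. Uptake of [3H]-E2 17G (1 µM, 1 min) or [3H]-rosuvastatin (0.5 µM, 1.5 min) was run at 37°C in HBSS with compound or vehicle. The BSP (100 µM) accumulation was subtracted, and the OATP-mediated uptake was expressed as % vehicle, normalized to BCA protein and corrected with cell-free wells.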

[18] = Cmax at steady state in patient with chronic HCV infection at 140 mg administered 3 times per day; type: ADME, organism-based; set-up: dose 140 mg; details: human, in vivo
[19] = target: T2, Solute carrier organic anion transporter family member 1B1; assay: Inhibition of OATP1B1 (unknown origin) expressed in HEK293 cells assessed as reduction of [3H]estradiol-17beta-glucuronide uptake after 3 mins by beta-counting; type: ADME, cell-based
Outline: (§3)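 Transfected HEK293 (G418) or MDCKII (hygromycin B) cells were co-incubated with 0-100 µM compound and [3H]-E2 17G (1 µM, 0.25 µCi/ml; OATP1B1, OATP1B3) or [3H]-E1S (1 µM; OATP2B1) in HBSS pH 7.4, 3 min at 37°C. OATP-negative uptake was subtracted, and results expressed as % vehicle. Two experiments were run in duplicate. IC50 came from non-linear dose-response fits.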

[20] = target: T3, Solute carrier organic anion transporter family member 1B3; assay: Inhibition of OATP1B3 (unknown origin) expressed in HEK293 cells assessed as reduction of [3H]estradiol-17beta-glucuronide uptake after 3 mins by beta-counting in presence of OATP inhibitor BSP; type: ADME, cell-based; details: hek293, 0.05 h
[21] = Protein binding in rat; type: ADME, organism-based; details: in vivo, read-out: PB (converted)
[22] = target: T3, Solute carrier organic anion transporter family member 1B3; assay: Inhibition of OATP1B3 (unknown origin) expressed in HEK293 cells assessed as reduction of [3H]estradiol-17beta-glucuronide uptake after 3 mins by beta-counting; type: ADME, cell-based; outline: as §3
[23] = target: T1, Solute carrier organic anion transporter family member 2B1; assay: Inhibition of OATP2B1 (unknown origin) expressed in MDCK2 cells assessed as reduction of [3H]estrone-3-sulfate uptake after 3 mins by beta-counting; type: ADME, cell-based, MDCK-II; outline: as §3
[24] = Ratio of fCmax in portal vein of patient with chronic noncirrhotic HCV infection at 140 mg to IC50 for OATP2B1 (unknown origin) expressed in HEK293 cells; set-up: species or system Homo sapiens
[25] = target: T1, Solute carrier organic anion transporter family member 2B1; assay: Inhibition of OATP2B1 (unknown origin) expressed in MDCK2 cells assessed as reduction of [3H]estrone-3-sulfate uptake after 3 mins by beta-counting in presence of OATP inhibitor BSP; type: ADME, cell-based; details: mdck-ii, 0.05 h
[26] = Inhibition of OATP-mediated [3H]estradiol-17beta-glucuronide uptake in sandwich-cultured human hepatocytes at 100 uM after 1 day by beta-counting; type: ADME, cell-based, Hepatocyte
Outline: (§4)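 Day-1 human hepatocytes (seeded 350,000 cells/well, medium changed after 1 h) rinsed in HBSS at 37°C. Co-incubated with [3H]-E2 17G (1 µM, 1 min) or [3H]-rosuvastatin (0.5 µM, 1.5 min) plus compound or vehicle. Cells were washed in ice-cold HBSS, lysed in 0.5% Triton X-100, and counted by scintillation. Non-OATP accumulation (100 µM BSP) was subtracted. Results are % vehicle, protein-normalized, as mean ± SEM of three experiments in triplicate.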

[27] = Inhibition of OATP-mediated [3H]rosuvastatin uptake in sandwich-cultured human hepatocytes at 100 uM after 1 day by beta-counting; type: ADME, cell-based, Hepatocyte; outline: as §4
[28] = Inhibition of OATP-mediated [3H]estradiol-17beta-glucuronide uptake in sandwich-cultured human hepatocytes at 100 uM after 8 days by beta-counting; type: ADME, cell-based, Hepatocyte; outline: as §2

Structure (SMILES) | inhibition (INH) [1] | inhibition (INH) [2] | inhibition (INH) [3] | fraction unbound [4] | Cmax [5] | Cmax [6] | inhibition (INH) [7] | Ratio [8] | fCmax [10] | Ratio [11] | Ratio [12] | fCmax [14] | Ratio [15] | Ratio [16] | inhibition (INH) [17] | Cmax [18] | pIC50 [19] | inhibition (INH) [20] | fraction unbound [21] | pIC50 [22] | also measured
COc1cc([C@@H]2[C@H]3CO[C@@]4(O)C(=O)[C@@H]2C=C([C@H]2Oc5cc(O)cc(O)c5C(=O)[C@@H]2O)[C@@H]34)ccc1O [SILIDIANIN] | Active | Active | Active |  |  |  |  |  |  |  |  |  |  |  |  |  |  |  |  |  | 
COc1cc([C@H]2Oc3cc([C@H]4Oc5cc(O)cc(O)c5C(=O)[C@@H]4O)ccc3O[C@@H]2CO)ccc1O [SILYBIN A] | Active | Active | Active | 0.05 | 580 ng/mL | 40 ng/mL | Not Active | 0.05 | 0.04 µM | 0.02 | 0.004 | 0.22 µM | 0.08 | 0.01 | Active | 80 nM | 5.01 | Not Active | 0.3 | 5.57 | concentration [9]: 4200 nM; residual activity [13]: 58%; pIC50 [23]: 5.35; Ratio [24]: 0.01; inhibition (INH) [25]: Not Active; inhibition (INH) [26]: Active; inhibition (INH) [27]: Active
COc1cc([C@@H]2Oc3cc([C@H]4Oc5cc(O)cc(O)c5C(=O)[C@@H]4O)ccc3O[C@H]2CO)ccc1O [SILYBIN B] | Active | Active |  | 0.05 | 220 ng/mL | 8 ng/mL | Not Active | 0.88 | 0.13 µM | 0.08 | 0.02 | 0.7 µM | 0.14 | 0.03 | Active | 16 nM | 5.07 | Not Active | 0.3 | 5.30 | inhibition (INH) [28]: Active; pIC50 [23]: 6.10; Ratio [24]: 0.16; inhibition (INH) [25]: Not Active; inhibition (INH) [26]: Active; inhibition (INH) [27]: Active
